Laboratory results published in ChEMBL document CHEMBL3352312, “Synthesis of linear and cyclic guazatine derivatives endowed with antibacterial activity” (Bioorg Med Chem Lett, 2014).

Tests used:
[1] = test system: Enterococcus faecalis; assay: Antibacterial activity against Enterococcus faecalis ATCC 19433 after 16 to 18 hrs by microbroth dilution method; format: functional
In short: (§1)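 Broth microdilution in Mueller–Hinton broth following CLSI recommendations. Strains came from ATCC or CCUG collections or the authors' clinical isolates. Compounds were dissolved in DMSO as a 100 mg/ml stock and then diluted in culture medium. Inoculum was 5 × 10⁴ CFU/well. MIC was read after 16–18 h incubation at 35–37 °C.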

[2] = test system: Staphylococcus warneri; assay: Antibacterial activity against penicillin/aminoglycoside-resistant Staphylococcus warneri SI-5/2011 after 16 to 18 hrs by microbroth dilution method; format: functional
In short: (§2)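 Broth microdilution MIC per CLSI in Mueller–Hinton broth. Inoculum 5 × 10⁴ CFU/well. Compounds dissolved in DMSO at 100 mg/ml, then diluted in culture medium. Plates incubated 16–18 h at 35–37 °C before reading the MIC. Strains were taken from ATCC or CCUG collections or from the authors' clinical isolate collection.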

[3] = Solubility of the compound in pure water at 1.2 mg after 24 to 36 hrs by LC-MS/MS analysis; format: physicochemical
[4] = test system: Staphylococcus aureus; assay: Antibacterial activity against glycopeptide-resistant Staphylococcus aureus ATCC 700699 (VanA) after 16 to 18 hrs by microbroth dilution method; format: functional; in short: as §2
[5] = Apparent permeability of the compound at pH 7.4 after 5 hrs by PAMPA; format: physicochemical
In short: (§3)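 Parallel artificial membrane permeability assay run at physiological pH 7.4 and at alkaline pH 10.0, the duodenal-like condition, as a gastrointestinal permeability model. Apparent permeability (P_app) is reported in nm/s, together with the percentage of compound retained in the membrane.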

[6] = test system: Achromobacter xylosoxidans; assay: Antibacterial activity against penicillin/expanded-spectrum cephalosporin/carbapenem/aminoglycoside-resistant Achromobacter xylosoxidans AX 22 after 16 to 18 hrs by microbroth dilution method; format: functional; in short: as §2
[7] = Metabolic stability in human liver microsomes after 60 mins by LC-UV-MS analysis; format: ADME; conditions: read-out: Stability
[8] = test system: Escherichia coli; assay: Antibacterial activity against Escherichia coli CCUGT after 16 to 18 hrs by microbroth dilution method; format: functional; in short: as §1
[9] = target: Albumin (Homo sapiens, UniProt P02768); assay: Binding affinity to human serum albumin after 30 mins by fluorescence spectroscopic analysis; format: ADME
Albumin, sequence (P02768 whole entry): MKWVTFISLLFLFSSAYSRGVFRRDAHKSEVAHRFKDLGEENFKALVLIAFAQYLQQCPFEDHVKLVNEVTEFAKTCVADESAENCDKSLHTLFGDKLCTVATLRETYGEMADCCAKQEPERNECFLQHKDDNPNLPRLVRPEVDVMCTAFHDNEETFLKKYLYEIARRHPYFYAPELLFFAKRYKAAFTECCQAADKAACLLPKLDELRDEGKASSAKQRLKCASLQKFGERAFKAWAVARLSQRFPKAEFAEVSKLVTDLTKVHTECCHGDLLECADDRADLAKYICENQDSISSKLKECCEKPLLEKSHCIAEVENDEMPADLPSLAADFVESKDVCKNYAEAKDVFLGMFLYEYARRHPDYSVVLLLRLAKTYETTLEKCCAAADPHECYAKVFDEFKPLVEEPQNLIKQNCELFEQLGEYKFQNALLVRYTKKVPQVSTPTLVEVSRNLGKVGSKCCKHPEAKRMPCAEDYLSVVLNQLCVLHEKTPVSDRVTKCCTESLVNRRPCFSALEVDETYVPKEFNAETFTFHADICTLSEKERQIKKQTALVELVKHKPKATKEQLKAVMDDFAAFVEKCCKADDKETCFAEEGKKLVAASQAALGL

[10] = test system: Alcaligenes faecalis; assay: Antibacterial activity against expanded-spectrum cephalosporin/carbapenem/monobactam-resistant Alcaligenes faecalis 424/98 after 16 to 18 hrs by microbroth dilution method; format: functional; in short: as §2
[11] = test system: Staphylococcus aureus; assay: Antibacterial activity against penicillin-resistant Staphylococcus aureus ATCC 43300 after 16 to 18 hrs by microbroth dilution method; format: functional; in short: as §2
[12] = test system: Elizabethkingia meningoseptica; assay: Antibacterial activity against Elizabethkingia meningoseptica CCUG 4310 after 16 to 18 hrs by microbroth dilution method; format: functional; in short: as §1
[13] = test system: Pseudomonas aeruginosa; assay: Antibacterial activity against penicillin/expanded-spectrum cephalosporin/carbapenem/aminoglycoside-resistant Pseudomonas aeruginosa 101/1477 after 16 to 18 hrs by microbroth dilution method; format: functional; in short: as §2
[14] = Apparent permeability of the compound assessed as membrane retention at pH 7.4 after 5 hrs by PAMPA; format: physicochemical; conditions: pH 7.4, 5 h; in short: as §3
[15] = test system: Pseudomonas aeruginosa; assay: Antibacterial activity against Pseudomonas aeruginosa ATCC 27853 after 16 to 18 hrs by microbroth dilution method; format: functional; in short: as §1
[16] = test system: Staphylococcus aureus; assay: Antibacterial activity against Staphylococcus aureus ATCC 25923 after 16 to 18 hrs by microbroth dilution method; format: functional; in short: as §2
[17] = test system: Acinetobacter baumannii; assay: Antibacterial activity against Acinetobacter baumannii ATCC 17978 after 16 to 18 hrs by microbroth dilution method; format: functional; in short: as §1
[18] = Apparent permeability of the compound assessed as membrane retention at pH 10.0 after 5 hrs by PAMPA; format: physicochemical; conditions: pH 10, 5 h; in short: as §3
[19] = Cytotoxicity against human HeLa cells after 48 hrs; format: cell-based
[20] = test system: Bacillus subtilis; assay: Antibacterial activity against Bacillus subtilis ATCC 6633 after 16 to 18 hrs by microbroth dilution method; format: functional; in short: as §1
[21] = Ratio of CC50 for human HeLa cells to MIC for Escherichia coli CCUGT
[22] = Cytotoxicity against human HeLa cells after 24 hrs; format: cell-based
[23] = Apparent permeability of the compound at pH 10.0 after 5 hrs by PAMPA; format: physicochemical; in short: as §3
[24] = test system: Klebsiella pneumoniae; assay: Antibacterial activity against Klebsiella pneumoniae ATCC 13833 after 16 to 18 hrs by microbroth dilution method; format: functional; in short: as §1
[25] = test system: Staphylococcus hominis; assay: Antibacterial activity against linezolid-resistant Staphylococcus hominis SI-7/2011 after 16 to 18 hrs by microbroth dilution method; format: functional; in short: as §2
[26] = test system: Staphylococcus haemolyticus; assay: Antibacterial activity against aminoglycoside-resistant Staphylococcus haemolyticus SI-6/2011 after 16 to 18 hrs by microbroth dilution method; format: functional; in short: as §2
[27] = test system: Staphylococcus epidermidis; assay: Antibacterial activity against Staphylococcus epidermidis ATCC 14990 after 16 to 18 hrs by microbroth dilution method; format: functional; in short: as §1
[28] = test system: Pseudomonas aeruginosa; assay: Antibacterial activity against penicillin/expanded-spectrum cephalosporin/carbapenem/monobactam/aminoglycoside/fluoroquinolone-resistant Pseudomonas aeruginosa VR-143/97 after 16 to 18 hrs by microbroth dilution method; format: functional; in short: as §2
[29] = test system: Streptococcus pyogenes; assay: Antibacterial activity against Streptococcus pyogenes ATCC 12344 after 16 to 18 hrs by microbroth dilution method; format: functional; in short: as §1
[30] = test system: Stenotrophomonas maltophilia; assay: Antibacterial activity against penicillin/expanded-spectrum cephalosporin/carbapenem/monobactam/aminoglycoside/trimethoprim/sulfamethoxazole/fosfomycin-resistant Stenotrophomonas maltophilia 634/08 after 16 to 18 hrs by microbroth dilution method; format: functional; in short: as §2
[31] = Ratio of CC50 for human HeLa cells to MIC for Klebsiella pneumoniae 7023
[32] = test system: Klebsiella pneumoniae; assay: Antibacterial activity against penicillin/expanded-spectrum cephalosporin/carbapenem/aminoglycoside/fluoroquinolone/trimethoprim/sulfamethoxazole-resistant Klebsiella pneumoniae 7023 after 16 to 18 hrs by microbroth dilution method; format: functional; in short: as §2
[33] = test system: Enterobacter cloacae; assay: Antibacterial activity against penicillin/CEPH/carbapenem/aminoglycoside/fluoroquinolone-resistant Enterobacter cloacae VA-417/02 after 16 to 18 hrs by microbroth dilution method; format: functional; in short: as §2
[34] = test system: Aeromonas hydrophila; assay: Antibacterial activity against Aeromonas hydrophila ATCC 7966 after 16 to 18 hrs by microbroth dilution method; format: functional; in short: as §1
[35] = test system: Acinetobacter baumannii; assay: Antibacterial activity against penicillin/expanded-spectrum cephalosporin/carbapenem/aztreonam/aminoglycoside/fluoroquinolone/fosfomycin/trimethoprim/sulfamethoxazole-resistant Acinetobacter baumannii AC-54/97 after 16 to 18 hrs by microbroth dilution method; format: functional; in short: as §2

SMILES: N=C(N)NCCCCCCCCNCCCCCCCCNC(=N)NCC1CC1.O=C(O)C(F)(F)F.O=C(O)C(F)(F)F.O=C(O)C(F)(F)F
- MIC [1]: 1 µg/mL
- MIC [2]: 2 µg/mL
- solubility [3]: 966 µg/mL
- MIC [4]: 4 µg/mL
- Papp at 5 h [5]: 0.95 ×10⁻⁶ cm/s
- MIC [6]: 4 µg/mL
- remaining at 1 h [7]: > 99%
- MIC [8]: 0.5 µg/mL
- Kd [9]: 26.5 µM
- MIC [10]: 4 µg/mL
- MIC [11]: 4 µg/mL
- MIC [12]: 32 µg/mL
- MIC [13]: 8 µg/mL
- Papp [14]: 8.8%
- MIC [15]: 8 µg/mL
- MIC [16]: 4 µg/mL
- MIC [17]: 4 µg/mL
- Papp [18]: 60.6%
- CC50 at 48 h [19]: 62 µM
- MIC [20]: 0.5 µg/mL
- Ratio [21]: >=70
- CC50 at 24 h [22]: 92.6 µM
- Papp at 5 h [23]: 16.7 ×10⁻⁶ cm/s
- MIC [24]: 1 µg/mL
- MIC [25]: 2 µg/mL
- MIC [26]: 2 µg/mL
- MIC [27]: 0.5 µg/mL
- MIC [28]: 8 µg/mL
- MIC [29]: < 0.125 µg/mL
- MIC [30]: 4 µg/mL
- Ratio [31]: >=70
- MIC [32]: 2 µg/mL
- MIC [33]: 2 µg/mL
- MIC [34]: 8 µg/mL
- MIC [35]: 4 µg/mL
